According to ChEMBL document CHEMBL2380254, “Optimization of tocotrienols as antiproliferative and antimigratory leads” (Eur J Med Chem, 2013):

Legend:
Format in all cases: functional
TK-10 = assay: Growth inhibition of human TK10 cells assessed as cell growth at 10 uM after 48 hrs by sulforhodamine B assay; conditions: TK-10, 48 h, read-out: Activity
Method in brief: (§1)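 Single-dose NCI-60 test at 10 µM. Cells were grown in RPMI 1640 with 5% FBS and 2 mM L-glutamine, preincubated 24 h, with T0 plates TCA-fixed. Exposure was 48 h at 37 °C, 5% CO2. Cells were fixed with cold TCA (final 10%, 4 °C, 60 min), stained with SRB and read at 515 nm. Percent growth was taken relative to T0 and untreated control; negative values denote cell kill.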

A549 = assay: Growth inhibition of human A549/ATCC cells assessed as cell growth at 10 uM after 48 hrs by sulforhodamine B assay; conditions: A549, 48 h, read-out: Activity
Method in brief: (§2)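 NCI-60 single-dose screen at 10 µM: cells in RPMI 1640 with 5% FBS, preincubated 24 h, then exposed 48 h at 37 °C. TCA fixation (16% final for suspension cells), SRB staining, absorbance 515 nm. Percent growth relative to time-zero and untreated control plates; negative values indicate cell kill.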

Malme-3M = assay: Growth inhibition of human MALME-3M cells assessed as cell growth at 10 uM after 48 hrs by sulforhodamine B assay; conditions: read-out: Activity
Method in brief: (§3)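 Single-dose NCI-60 screen: adherent cells in RPMI 1640 with 5% FBS were exposed to 10 µM for 48 h at 37 °C after a 24 h preincubation. They were fixed in situ with cold TCA (10% final), stained with 0.4% SRB in 1% acetic acid, solubilized in 10 mM Tris base, and read at 515 nm. Percent growth was taken relative to time-zero and control plates.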

SR = assay: Growth inhibition of human SR cells assessed as cell growth at 10 uM after 48 hrs by sulforhodamine B assay; conditions: read-out: Activity
Method in brief: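 Suspension line in RPMI 1640 with 5% FBS, single 10 µM dose for 48 h. Settled cells were fixed with TCA (final 16%), then SRB-stained and read at 515 nm. Percent growth was taken versus T0 and control; negative values denote cytotoxicity.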

K562 = assay: Growth inhibition of human K562 cells assessed as cell growth at 10 uM after 48 hrs by sulforhodamine B assay; conditions: K562, 48 h, read-out: Activity; method in brief: as §2
ACHN = assay: Growth inhibition of human ACHN cells assessed as cell growth at 10 uM after 48 hrs by sulforhodamine B assay; conditions: read-out: Activity; method in brief: as §2
NCI-H322M = assay: Growth inhibition of human NCI-H322M cells assessed as cell growth at 10 uM after 48 hrs by sulforhodamine B assay; conditions: read-out: Activity; method in brief: as §3
NCI-H460 = assay: Growth inhibition of human NCI-H460 cells assessed as cell growth at 10 uM after 48 hrs by sulforhodamine B assay; conditions: NCI-H460, 48 h, read-out: Activity; method in brief: as §3
[1] = Growth inhibition of human HCC2998 cells assessed as cell growth at 10 uM after 48 hrs by sulforhodamine B assay; conditions: HCC 2998, 48 h, read-out: Activity; method in brief: as §2
HT-29 = assay: Growth inhibition of human HT-29 cells assessed as cell growth at 10 uM after 48 hrs by sulforhodamine B assay; conditions: HT-29, 48 h, read-out: Activity; method in brief: as §2
NCI-H226 = assay: Growth inhibition of human NCI-H226 cells assessed as cell growth at 10 uM after 48 hrs by sulforhodamine B assay; conditions: NCI-H226, 48 h, read-out: Activity; method in brief: as §3
MDA-MB-435 = assay: Growth inhibition of human MDA-MB-435 cells assessed as cell growth at 10 uM after 48 hrs by sulforhodamine B assay; conditions: MDA-MB-435, 48 h, read-out: Activity; method in brief: as §3
SW-620 = assay: Growth inhibition of human SW620 cells assessed as cell growth at 10 uM after 48 hrs by sulforhodamine B assay; conditions: SW-620, 48 h, read-out: Activity; method in brief: as §1
HOP-92 = assay: Growth inhibition of human HOP92 cells assessed as cell growth at 10 uM after 48 hrs by sulforhodamine B assay; conditions: HOP-92, 48 h, read-out: Activity; method in brief: as §2
T47D = assay: Growth inhibition of human T47D cells assessed as cell growth at 10 uM after 48 hrs by sulforhodamine B assay; conditions: read-out: Activity; method in brief: as §1
OVCAR-5 = assay: Growth inhibition of human OVCAR5 cells assessed as cell growth at 10 uM after 48 hrs by sulforhodamine B assay; conditions: OVCAR-5, 48 h, read-out: Activity; method in brief: as §3
RXF 393 = assay: Growth inhibition of human RXF393 cells assessed as cell growth at 10 uM after 48 hrs by sulforhodamine B assay; conditions: RXF 393, 48 h, read-out: Activity; method in brief: as §3

## COc1ccc(CCNCc2c(O)c(C)c(C)c3c2CC[C@@](C)(CC/C=C(\C)CC/C=C(\C)CCC=C(C)C)O3)cc1OC
TK-10
  growth at 10 µM: 106%
A549
  growth at 10 µM: 91.8%
Malme-3M
  growth at 10 µM: 120%
SR
  growth at 10 µM: 7.87%
K562
  growth at 10 µM: 42%
ACHN
  growth at 10 µM: 97.5%
NCI-H322M
  growth at 10 µM: 95.6%
NCI-H460
  growth at 10 µM: 73.4%
[1]
  growth at 10 µM: -25.9%
HT-29
  growth at 10 µM: 45.8%
NCI-H226
  growth at 10 µM: 106%
MDA-MB-435
  growth at 10 µM: 57.5%
SW-620
  growth at 10 µM: 47.2%
HOP-92
  growth at 10 µM: 104%
T47D
  growth at 10 µM: 83.2%
OVCAR-5
  growth at 10 µM: 104%

## CC(C)=CCC/C(C)=C/CC/C(C)=C/CC[C@]1(C)CCc2c(CNCCc3ccc(O)cc3)c(O)c(C)c(C)c2O1
TK-10
  growth at 10 µM: 113%
A549
  growth at 10 µM: 94.2%
Malme-3M
  growth at 10 µM: 110%
SR
  growth at 10 µM: 18.5%
K562
  growth at 10 µM: 63%
ACHN
  growth at 10 µM: 98.7%
NCI-H322M
  growth at 10 µM: 100%
NCI-H460
  growth at 10 µM: 92.3%
[1]
  growth at 10 µM: 57.7%
HT-29
  growth at 10 µM: 95.5%
NCI-H226
  growth at 10 µM: 105%
MDA-MB-435
  growth at 10 µM: 81.3%
SW-620
  growth at 10 µM: 101%
HOP-92
  growth at 10 µM: 94.6%
T47D
  growth at 10 µM: 99.1%
OVCAR-5
  growth at 10 µM: 113%

## CC(C)=CCC/C(C)=C/CC/C(C)=C/CC[C@]1(C)CCc2c3c(c(C)c(C)c2O1)OCN(CCCCCCCCCCO)C3
TK-10
  growth at 10 µM: 99.4%
A549
  growth at 10 µM: 74.9%
Malme-3M
  growth at 10 µM: 105%
SR
  growth at 10 µM: 51.9%
K562
  growth at 10 µM: 77.6%
ACHN
  growth at 10 µM: 92.6%
NCI-H322M
  growth at 10 µM: 101%
RXF 393
  growth at 10 µM: 83.1%
NCI-H460
  growth at 10 µM: 75.5%
[1]
  growth at 10 µM: 97.9%
HT-29
  growth at 10 µM: 90%
NCI-H226
  growth at 10 µM: 92.6%
MDA-MB-435
  growth at 10 µM: 98.3%
SW-620
  growth at 10 µM: 105%
HOP-92
  growth at 10 µM: 93.7%
T47D
  growth at 10 µM: 85.2%
OVCAR-5
  growth at 10 µM: 106%

## CC(C)=CCC/C(C)=C/CC/C(C)=C/CC[C@]1(C)CCc2c3c(c(C)c(C)c2O1)OCN(CCCCCCCCCCCCO)C3
TK-10
  growth at 10 µM: 108%
A549
  growth at 10 µM: 86.5%
Malme-3M
  growth at 10 µM: 101%
SR
  growth at 10 µM: 67.2%
K562
  growth at 10 µM: 80.5%
ACHN
  growth at 10 µM: 105%
NCI-H322M
  growth at 10 µM: 90.7%
RXF 393
  growth at 10 µM: 92.5%
NCI-H460
  growth at 10 µM: 103%
[1]
  growth at 10 µM: 102%
HT-29
  growth at 10 µM: 84.4%
NCI-H226
  growth at 10 µM: 93.3%
MDA-MB-435
  growth at 10 µM: 100%
SW-620
  growth at 10 µM: 109%
HOP-92
  growth at 10 µM: 107%
T47D
  growth at 10 µM: 95.8%
OVCAR-5
  growth at 10 µM: 114%

## CC(C)=CCC/C(C)=C/CC/C(C)=C/CC[C@]1(C)CCc2c3c(cc(C)c2O1)OCN(CCCCCCCCCCCCO)C3
TK-10
  growth at 10 µM: 58.4%
A549
  growth at 10 µM: 47.6%
Malme-3M
  growth at 10 µM: 106%
SR
  growth at 10 µM: -19.6%
K562
  growth at 10 µM: 47.4%
ACHN
  growth at 10 µM: 91.3%
NCI-H322M
  growth at 10 µM: 86%
RXF 393
  growth at 10 µM: 34.4%
NCI-H460
  growth at 10 µM: 48.2%
[1]
  growth at 10 µM: 68.7%
HT-29
  growth at 10 µM: 49.5%
NCI-H226
  growth at 10 µM: 80.6%
MDA-MB-435
  growth at 10 µM: 71.5%
SW-620
  growth at 10 µM: 95.2%
T47D
  growth at 10 µM: 78.5%
OVCAR-5
  growth at 10 µM: 102%

## CC(C)=CCC/C(C)=C/CC/C(C)=C/CC[C@]1(C)CCc2c3c(c(C)c(C)c2O1)OCN(CCc1ccc(O)cc1)C3
TK-10
  growth at 10 µM: 106%
A549
  growth at 10 µM: 92.8%
Malme-3M
  growth at 10 µM: 114%
SR
  growth at 10 µM: 16.3%
K562
  growth at 10 µM: 54.9%
ACHN
  growth at 10 µM: 99.8%
NCI-H322M
  growth at 10 µM: 96%
NCI-H460
  growth at 10 µM: 62.4%
[1]
  growth at 10 µM: 23.3%
HT-29
  growth at 10 µM: 84.5%
NCI-H226
  growth at 10 µM: 111%
MDA-MB-435
  growth at 10 µM: 54.5%
SW-620
  growth at 10 µM: 48.4%
HOP-92
  growth at 10 µM: 87.9%
T47D
  growth at 10 µM: 93.7%
OVCAR-5
  growth at 10 µM: 111%

## COc1ccc(CCN2COc3c(C)c(C)c4c(c3C2)CC[C@@](C)(CC/C=C(\C)CC/C=C(\C)CCC=C(C)C)O4)cc1OC
TK-10
  growth at 10 µM: 105%
A549
  growth at 10 µM: 98.9%
Malme-3M
  growth at 10 µM: 93.6%
SR
  growth at 10 µM: 54.6%
K562
  growth at 10 µM: 78.3%
ACHN
  growth at 10 µM: 95.8%
NCI-H322M
  growth at 10 µM: 101%
NCI-H460
  growth at 10 µM: 103%
[1]
  growth at 10 µM: 70.5%
HT-29
  growth at 10 µM: 91.7%
NCI-H226
  growth at 10 µM: 97%
MDA-MB-435
  growth at 10 µM: 90.7%
SW-620
  growth at 10 µM: 101%
HOP-92
  growth at 10 µM: 106%
T47D
  growth at 10 µM: 98%
OVCAR-5
  growth at 10 µM: 101%

## CC(C)=CCC/C(C)=C/CC/C(C)=C/CC[C@]1(C)CCc2cc(O)c(C)c(C)c2O1 [GAMMA-TOCOTRIENOL]
TK-10
  growth at 10 µM: 122%
A549
  growth at 10 µM: 105%
Malme-3M
  growth at 10 µM: 92.5%
SR
  growth at 10 µM: 85.5%
K562
  growth at 10 µM: 85%
ACHN
  growth at 10 µM: 100%
NCI-H322M
  growth at 10 µM: 95.2%
RXF 393
  growth at 10 µM: 84.1%
NCI-H460
  growth at 10 µM: 105%
[1]
  growth at 10 µM: 115%
HT-29
  growth at 10 µM: 96.1%
NCI-H226
  growth at 10 µM: 90.8%
MDA-MB-435
  growth at 10 µM: 102%
SW-620
  growth at 10 µM: 110%
HOP-92
  growth at 10 µM: 92%
T47D
  growth at 10 µM: 82.5%
OVCAR-5
  growth at 10 µM: 114%

## CC(C)=CCC/C(C)=C/CC/C(C)=C/CC[C@]1(C)CCc2c3c(cc(C)c2O1)OCN(CCCCCCCCCCO)C3
TK-10
  growth at 10 µM: 101%
A549
  growth at 10 µM: 59.9%
Malme-3M
  growth at 10 µM: 101%
SR
  growth at 10 µM: 3.3%
K562
  growth at 10 µM: 45.4%
ACHN
  growth at 10 µM: 99.1%
NCI-H322M
  growth at 10 µM: 104%
RXF 393
  growth at 10 µM: 52.6%
NCI-H460
  growth at 10 µM: 91.6%
[1]
  growth at 10 µM: 98.5%
HT-29
  growth at 10 µM: 48.3%
NCI-H226
  growth at 10 µM: 89.8%
MDA-MB-435
  growth at 10 µM: 101%
SW-620
  growth at 10 µM: 104%
T47D
  growth at 10 µM: 86.1%
OVCAR-5
  growth at 10 µM: 105%
